Assay results from different studies.
Lines come from different studies, so protocols differ.
Target: Aurora kinase A (AURKA, Homo sapiens, UniProt O14965)
Residues used in one study (O14965 1-403): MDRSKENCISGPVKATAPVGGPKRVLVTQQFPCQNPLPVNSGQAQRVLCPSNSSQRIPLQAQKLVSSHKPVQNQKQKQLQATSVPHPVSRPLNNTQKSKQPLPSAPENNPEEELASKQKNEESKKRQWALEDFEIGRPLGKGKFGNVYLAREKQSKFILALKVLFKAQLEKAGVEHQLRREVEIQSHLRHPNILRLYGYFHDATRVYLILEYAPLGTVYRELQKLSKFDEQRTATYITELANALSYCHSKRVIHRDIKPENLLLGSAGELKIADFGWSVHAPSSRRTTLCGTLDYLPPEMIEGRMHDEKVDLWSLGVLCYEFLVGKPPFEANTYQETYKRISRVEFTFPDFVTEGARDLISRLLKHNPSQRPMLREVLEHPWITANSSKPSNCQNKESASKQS

SMILES	test	system	setting	endpoint	value
CCN(CC)CCNC(=O)c1c(C)[nH]c(/C=C2\C(=O)Nc3ccc(F)cc32)c1C	enzyme activity, inhibitor		1 µM	remaining activity	43%
CC1=C(C#N)C(c2ccc3c(c2)c(NC(=O)c2ccccc2C)nn3C)C(C#N)=C(C)N1	cell-free assay, competition with immobilised ligand		1 µM	remaining binding	61%
CS(=O)(=O)Nc1cccc(-c2csc(NC(=O)CSc3nc4nccnc4c(=O)n3CCc3ccccc3)n2)c1	enzyme activity, inhibitor		10 µM	inhibition	0%
CCN(CC)CCNC(=O)c1c(C)[nH]c(/C=C2\C(=O)Nc3ccc(F)cc32)c1C	enzyme activity, inhibitor		0.3 µM	inhibition	28%
COc1cc(Nc2cnc(C#N)c(O[C@H](C)CN(C)C)n2)ncc1-c1cnn(C)c1	enzyme activity, inhibitor, radiometric		10 µM	remaining activity	48%
COc1cc(Cl)c(C(=O)N[C@@H](CN[C@H]2CC[C@@H](N)CC2)Cc2ccc(C#N)cc2)cc1-c1ccc(CN[C@H](C)c2ccc(C)cc2)o1	enzyme activity, inhibitor		1 µM	remaining activity	98%
Cc1nc(Cc2cccc(C(F)(F)F)c2)sc1-c1ccc(C(N)=O)nc1	cell-free assay, competition with immobilised ligand		1 µM	remaining binding	100%
Cc1ccc(Nc2nccc(N(C)c3ccc4c(C)n(C)nc4c3)n2)cc1S(N)(=O)=O	enzyme activity, inhibitor		0.3 µM	inhibition	73%
Cc1[nH]c(/C=C2\C(=O)Nc3ccc(F)cc32)c(C)c1C(=O)N[C@H]1CCN(C(=O)N(C)C)C1	enzyme activity, inhibitor		0.1 µM	remaining activity	82%
Cc1c(NC(=O)c2cc(C(N)=O)nc3cc(F)ccc23)c(C(F)(F)F)nn1Cc1ccc(C#N)cc1	cell-free assay, competition with immobilised ligand		1 µM	remaining binding	89%
Cc1ccc(NC(=O)c2ccc(C)c(C(F)(F)F)c2)cc1C#Cc1nn(C2CCC(O)CC2)c2ncnc(N)c12 (centres unmarked)	cell-free assay		10 µM	remaining signal	64%
N#CC1(c2ccccn2)CCN(Cc2cc(C(=O)N3CCCC3)c(=O)n3ccccc23)CC1	cell-free assay, competition with immobilised ligand		1 µM	remaining binding	90%
O=C(Nc1cnn(-c2csc(C(=O)NC3COC3)c2)c1)Nc1ccccc1Cl	enzyme activity, inhibitor		5 µM	remaining activity	105%
CC(C)c1ccc(NC(=O)c2cccs2)c(-c2nc3ccccc3[nH]c2=O)c1	enzyme activity, inhibitor		1 µM	activity vs control	83%
CC(C)(O)[C@H]1CC[C@H](Nc2ccc3ncc(-c4cccc(C(F)(F)F)c4)n3n2)CC1	enzyme activity, inhibitor		1 µM	remaining activity	96.1%
CCC(=N\O)/C(C)=C/c1ccc(F)cc1	cell-free assay, competition with immobilised ligand		1 µM	remaining binding	100%

SMILES	test	system	setting	endpoint	value
Cn1c(=O)n(-c2ccc(C(C)(C)C#N)cc2)c2c3cc(-c4cnc5ccccc5c4)ccc3ncc21	enzyme activity, inhibitor		10 µM	remaining activity	104%
CCCOc1ccc(OC)c(F)c1C(=O)c1ccc(C(=O)N[C@@H]2CNC[C@H]2NC(=O)c2ccc3[nH]ncc3c2)cc1	enzyme activity, inhibitor		10 µM	remaining activity	33%
CC(C)(C)c1nc2c(s1)c1nc(N)ncc1c1ccc(NS(=O)(=O)c3c(F)cccc3F)c(F)c12	enzyme activity, inhibitor, radiometric		1 µM	remaining activity	103%
CC(C)(O)c1cncc(-c2nc3ccc(F)cc3n2C2CC2)c1	cell-free assay, competition with immobilised ligand		1 µM	remaining binding	94%
CNc1cc(Oc2cc(C(=O)Nc3cc(N4CCN(C)CC4)cc(C(F)(F)F)c3)ccc2C)ncn1	target engagement in cells, inhibitor, chemoproteomics	Huh-7	1 µM	inhibition	-45.4%
COc1cc2ncnc(Nc3ccc(Oc4ccccc4)c(C)c3C)c2cc1OC	enzyme activity, inhibitor		1 µM	inhibition	13%
C[C@@H]1CCN(C(=O)CC#N)C[C@@H]1N(C)c1ncnc2[nH]ccc12	cell-free assay, inhibitor		0.5 µM	remaining signal	84.1%
CNC(=O)Nc1ccc2c(c1)CC[C@@]21OC(=O)N(CC(=O)N(Cc2ccc(F)cc2)[C@@H](C)C(F)(F)F)C1=O	cell-free assay, competition with immobilised ligand		1 µM	remaining binding	80%
Cc1cnc(NC2CCOCC2)nc1-n1cnc(C(=O)NC(CN)c2cc(F)cc(Cl)c2)c1 (centres unmarked)	enzyme activity, inhibitor, radiometric		1 µM	remaining activity	48%
Oc1cccc(-c2nc(N3CCOCC3)c3oc4ncccc4c3n2)c1	enzyme activity, inhibitor		10 µM	remaining activity	92%
O=C(Nc1cnn(-c2csc(C(=O)NC3COC3)c2)c1)Nc1c(F)cccc1Cl	enzyme activity, inhibitor		5 µM	remaining activity	83.1%
N#CCCc1ccc2c(c1)-c1[nH]c3ccc([N+](=O)[O-])cc3c1CC(=O)N2	cell-free assay		0.5 µM	remaining signal	78.7%
CNC(=O)c1cc(Oc2ccc(NC(=O)Nc3ccc(Cl)c(C(F)(F)F)c3)cc2)ccn1	enzyme activity, inhibitor		0.3 µM	inhibition	16%
C[C@@H]1CN(c2cc(-c3n[nH]c4ccc(OC5(C)CC5)cc34)ncn2)C[C@H](C)O1	cell-free assay, competition with immobilised ligand		0.1 µM	remaining binding	94%
CSc1nc(C)c(-c2ccnc(Nc3ccc(N4CCOCC4)cc3)c2)[nH]1	enzyme activity, inhibitor		10 µM	inhibition	40.6%
Cc1ccc(C(=O)Nc2ccc(CN3CCN(C)CC3)c(C(F)(F)F)c2)cc1C#Cc1cnc2cccnn12	enzyme activity, inhibitor		23.5 nM	remaining activity	97%
